Assay results: ChEMBL document CHEMBL1148749, “Targeting plague virulence factors: a combined machine learning method and multiple conformational virtual screening for the discovery of Yersinia protein kinase A inhibitors” (J Med Chem, 2007)

How the values were obtained:
[1] = Inhibition of Yersinia sp. PKA
Method in brief: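 YpkA kinase activity measured by radiological assay with enzyme at 0.15 μM; IC50 values determined from this assay.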

[2] = Inhibition of MAPK; set-up: species or system Homo sapiens
[3] = target: Protein kinase C (PKC); assay: Inhibition of PKC; set-up: species or system Homo sapiens

O=C1NC(=O)C(=Cc2ccc(Sc3ccc(Cl)cc3)c([N+](=O)[O-])c2)C(=O)N1
IC50 [1]: 5.87 µM | IC50 [2]: 63 µM | IC50 [3]: > 200 µM

C=CCN1C(=O)NC(=O)/C(=C/c2ccc(-c3cc([N+](=O)[O-])ccc3Cl)o2)C1=O
IC50 [1]: 9.72 µM | IC50 [2]: 54.5 µM | IC50 [3]: 205.16 µM

O=C1c2ccccc2C(=O)c2cc(S(=O)(=O)Nc3cccc([N+](=O)[O-])c3)ccc21
IC50 [1]: 19.8 µM | IC50 [2]: > 200 µM | IC50 [3]: 165 µM

O=C1Nc2ccc(Br)cc2/C1=C1/SC(=S)N(c2cccc(Cl)c2)C1=O
IC50 [1]: 1.81 µM | IC50 [2]: 2.45 µM | IC50 [3]: > 200 µM
